The list is not random: actives were taken first. Their share in the collection is about 2.2%.
Efflux pump mplx – inhibitors of Candida antifungal efflux pumps expressed in yeast | 330,000 tested, 0.44% active | S. cerevisiae Candida pump triplex, Nile Red efflux | inhibition, % at 10 µM;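 active = plate passing quality check with inhibition over a set limit, or well fluorescence over plate mean plus 4 SD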;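 also: Nile Red retained in pooled yeast measured as flow cytometry median fluorescence; higher means more Nile Red kept so more efflux inhibition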
AI-2 QS modul – modulators of Vibrio harveyi AI-2 quorum sensing system; Vibrio harveyi JMH597 AI-2 luminescence/OD600 ratio, 9 h; active compounds read low; strain lacks LuxN and CqsS sensors; 0 = neutral-control median; activity change, % at 7.5 µM; 300,000 tested, 0.4% active; in the data active = activity change below about -75%, passing the limit was not always enough;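 also: luminescence divided by OD600 gain over 9 h not by final OD600 alone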
PolyA inhibitor – yeast polyadenylation inhibition; activity score, % at 12 µM; S. cerevisiae SKY197-pL101 polyadenylation reporter, beta-gal luminescence; efflux-impaired pdr1/pdr3 knockout yeast; score 100 = 6 SD above DMSO; 300,000 tested, 0.02% active; AID 1875;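 active = lowest replicate activity score at least 50, where 100 means six control SD above control mean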;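 also: yeast exposed to compound for 9 h at 30 °C; higher score means more reporter readthrough which indicates perturbed polyadenylation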
T cruzi inh – blocks replication of Trypanosoma cruzi. T. cruzi beta-gal in NIH3T3, luminescence, 90 h. inhibition, % (no concentration beside the values). 300,000 tested, 1.4% active. AID 1885;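 active = mean inhibition across valid replicates above about 55%, limit read from the data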;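 also: signal also drops with host cell toxicity which is not excluded here; higher percent means less beta-gal luminescence so fewer parasites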
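System – NIH/3T3 host cells with β-galactosidase reporter T. cruzi · Doses – single 50 nL compound addition per well in DMSO · Reagent – 5000 T. cruzi trypomastigotes/well · Medium – Low-serum DMEM with 2% FBS · Timing – ≥90 h infection period, 3 h prior cell attachment · Evaluation – parasite load inhibition, % · Technique – GalScreen luminescence, 60 min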
HDAC3 inh – inhibitors of human histone deacetylase 3; O15379; recombinant HDAC3, fluorogenic peptide/trypsin coupled, fluorescence; inhibition, % at 8.3 µM; 320,000 tested, 0.15% active; in the data active = inhibition above about 26%, passing the limit was not always enough
Target sequence (O15379 whole entry, looked up): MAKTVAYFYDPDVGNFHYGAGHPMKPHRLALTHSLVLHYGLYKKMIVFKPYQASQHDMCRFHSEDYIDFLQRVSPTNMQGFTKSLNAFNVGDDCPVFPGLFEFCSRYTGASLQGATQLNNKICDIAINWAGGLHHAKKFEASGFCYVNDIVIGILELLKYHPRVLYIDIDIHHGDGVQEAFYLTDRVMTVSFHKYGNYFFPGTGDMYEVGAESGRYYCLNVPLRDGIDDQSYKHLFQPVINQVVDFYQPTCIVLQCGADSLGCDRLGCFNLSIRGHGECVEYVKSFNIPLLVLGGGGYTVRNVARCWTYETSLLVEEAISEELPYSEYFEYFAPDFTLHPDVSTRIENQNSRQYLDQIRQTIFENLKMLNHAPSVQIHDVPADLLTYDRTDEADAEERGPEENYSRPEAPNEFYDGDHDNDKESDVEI
Of the large screens only hits and unclear results are named; the others gave an inactive call.

O=C(/C=C/c1ccc([N+](=O)[O-])s1)N1CCCC1	T cruzi inh 69.3
CCN(CCO)Cc1csc2ccccc12	none
N#CC1=C(N)Oc2c(ccc3ccccc23)C1c1ccsc1 (stereo not drawn)	T cruzi inh 75
Cc1ccnc(NC(=O)c2ccc([N+](=O)[O-])o2)c1	AI-2 QS modul -252.3
CCOC(=O)c1c(C)n(CC(O)CN(C)C)c2cc(Br)c(OC)cc12 (stereo not drawn)	T cruzi inh 79.2
Cc1ccc(S(=O)(=O)N2CCCCC2)cc1NC(=O)c1ccccc1Cl	none (no result: AI-2 QS modul, PolyA inhibitor, T cruzi inh)
CC(C)NC(=O)Nc1cccc2c1O[C@H](CN(C)C(=O)NC1CCCCC1)[C@H](C)CN([C@H](C)CO)C2=O	none (no result: AI-2 QS modul, PolyA inhibitor, T cruzi inh)
O=C(CC1SC(=O)N(c2ccccc2)C1=O)Nc1ccc(Br)cc1 (stereo not drawn)	HDAC3 inh 50.3
CCOc1cccc(-c2c(C(=O)N/N=C/c3ccc(C)o3)nnn2-c2nonc2N)c1	HDAC3 inh inconclusive
Cc1ccc(C)c(NS(=O)(=O)c2cc(C(=O)N3CCc4ccccc4C3)ccc2Cl)c1	T cruzi inh 56
COc1ccc(/C=C(/C(=O)c2ccc(Cl)cc2Cl)n2cncn2)cc1	T cruzi inh 62.2, HDAC3 inh inconclusive
CCOC(=O)c1ccc(N2CCN(c3ccccc3F)CC2)c(NC(=O)Nc2cccc(OC)c2)c1	T cruzi inh 69.6
O=C(Nc1cccc(S(=O)(=O)N2CCCCCC2)c1)C1CC(=O)N(c2ccc3c(c2)OCCO3)C1 (stereo not drawn)	none
CCOC(=O)c1ccc(Nc2ncnc3c2cnn3C)cc1	none
COc1ccc(C(=O)NCC(C)(C)N2CCOCC2)cc1S(=O)(=O)N1CCCC1	none (no result: AI-2 QS modul, PolyA inhibitor, T cruzi inh)
O=C(NCCc1cccnc1)c1cc(COc2ccc(F)cc2Cl)on1	none
Cc1c2c(n3c(nc4ccccc43)c1C#N)N(CCCN(C)C)CC2	T cruzi inh 63
CCOC(=O)[C@@H]1[C@H]2COc3ccc(Br)cc3[C@@H]2N2C(=O)N(c3ccc(Cl)cc3)C(=O)[C@]12C	none
COc1ccc(N2CCN(c3ncnc4scc(-c5ccc(C)cc5)c34)CC2)cc1	T cruzi inh 58 (no result: AI-2 QS modul)
Cc1nc2c(-c3ccccc3)c(C)[nH]n2c(=O)c1Cc1ccccc1	none
O=C(c1ccco1)N1CCN(c2ccc([N+](=O)[O-])c(N3CCOCC3)c2)CC1	none
O=C1C2N=NN(CC(=O)N3N=C(c4ccccc4)CC3c3ccc([N+](=O)[O-])cc3)C2C(=O)N1c1ccccc1 (stereo not drawn)	none
COc1ccc(Cl)cc1NC(=O)c1nnn(CC(=O)Nc2ccc3c(c2)OCO3)c1N	none
CCCC(=O)NC(c1ccc(N(C)C)cc1)c1c(O)ccc2ccccc12 (stereo not drawn)	none (no result: HDAC3 inh)
O=C(NCCNC(=O)c1cc(OCC(F)(F)F)ccc1OCC(F)(F)F)Nc1cccc(C(F)(F)F)c1	HDAC3 inh 36
Cc1cc(C)cc(N=c2c([N+](=O)[O-])nn(-c3ccc4c(c3)OCCO4)n2O)c1	T cruzi inh 58, HDAC3 inh inconclusive
Nc1ccccc1NC(=O)c1ccccc1	HDAC3 inh 74.9
O=C(CSc1nnnn1C1CCCCC1)N1CCc2ccccc21	none
COc1ccc(/C=N/NC(=O)CCSc2nc3ccccc3s2)cc1	none
COC(=O)c1cccc(-n2sc3ccccc3c2=O)c1	HDAC3 inh 66.6 (no result: AI-2 QS modul, PolyA inhibitor, T cruzi inh)
CC(=O)Oc1oc(-c2ccccc2)nc1/C=N/c1ccccn1	HDAC3 inh 84
O=[N+]([O-])c1nn(-c2ccc3c(c2)OCCO3)n(O)c1=Nc1ccc(Cl)cc1	T cruzi inh 55
COc1ccc(C(=O)N/N=C/C2CC=CCC2)cc1OC (stereo not drawn)	none
Cc1ccc(S(=O)(=O)Cn2nnnc2C(C(C)C)N2CCN(c3nc4ccccc4s3)CC2)cc1 (stereo not drawn)	T cruzi inh 56.1
CC(C)C(=O)NC(c1cccc([N+](=O)[O-])c1)c1ccc2cccnc2c1O (stereo not drawn)	none
Cc1cc(C(C)(C)C)cc(C)c1Cn1c2[n+](c3ccc(C(F)(F)F)cc31)CCCCC2	T cruzi inh 58.8
C=CCn1c2ccccc2c2nnc(SCCN3CCCCC3)nc21	none
CC(C)=CCCC(C)CN1CCC(n2nccc2NC(=O)c2ccc3c(c2)OCO3)CC1 (stereo not drawn)	PolyA inhibitor inconclusive, T cruzi inh 56.6
COc1ccc(Oc2coc3cc(O)ccc3c2=O)cc1	AI-2 QS modul -94
Cc1nn(-c2ccccc2)c(C)c1/C=N/Nc1nc2ccccc2[nH]1	T cruzi inh 66
